Test results reported in ChEMBL document CHEMBL1275590, “Novel arylimidamides for treatment of visceral leishmaniasis” (Antimicrob Agents Chemother, 2010).

Columns and labels:
[1] = Cmax in Swiss Webster mouse at 4.9 mg/kg, iv by HPLC-MS/MS analysis; type: ADME, organism-based; parameters: dose 4.9 mg/kg, route intravenous; conditions: in vivo
How it was run: (§1)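 Male Swiss Webster mice, n = 3 per time point. For i.v., the compound was dissolved in sterile water, diluted 1:1 with 2× saline, and given as a tail-vein bolus over ~10–20 s. For p.o., it was given by gavage in sterile water. Dose volume was 5 ml/kg. Terminal plasma was taken from 5 min to 72 h and measured by HPLC-MS/MS (calibration 2.5–10,000 nM). Parameters came from noncompartmental analysis.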

[2] = test system: Mus musculus; assay: Toxicity in BALB/c mouse assessed as occurrence of tremor at 30 mg/kg, iv; type: organism-based; parameters: dose 30 mg/kg, route intravenous; conditions: in vivo
How it was run: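 Single-dose escalation: female BALB/c mice (n = 1 per dose level) given one i.v. dose in sterile water (10 ml/kg), 5–50 mg/kg, observed for 2 days.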

[3] = test system: Mus musculus; assay: AUC (0 to infinity) in Swiss Webster mouse at 131 mg/kg, po by HPLC-MS/MS analysis; type: ADME, organism-based, Plasma; parameters: dose 131 mg/kg, route oral, time infinity; conditions: in vivo; how it was run: as §1
[4] = Half life in Swiss Webster mouse at 4.9 mg/kg, iv by HPLC-MS/MS analysis; type: ADME, organism-based; parameters: dose 4.9 mg/kg, route intravenous; conditions: in vivo; how it was run: as §1
[5] = test system: Mus musculus; assay: Toxicity in BALB/c mouse assessed as hypoactivity at 100 mg/kg/day, ip after second dose; type: organism-based; parameters: route intraperitoneal; conditions: in vivo
[6] = test system: Mus musculus; assay: Hepatotoxicity in BALB/c mouse assessed as alkaline phosphatase level in serum at 100 mg/kg/day, po administered for five days (Rvb= 129 U/L); type: toxicity, organism-based; parameters: route oral; conditions: in vivo
[7] = test system: Mus musculus; assay: Toxicity in BALB/c mouse assessed as splenic lymphoid depletion at 150 mg/kg/day, po; type: organism-based; parameters: route oral; conditions: in vivo
How it was run: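 Five-day repeat-dose study in female BALB/c mice (n = 5 per dose level): oral dosing once daily for five consecutive days in sterile water prepared fresh daily under yellow light, 20 ml/kg. Vehicle controls received sterile water only. Clinical observations and body weights were recorded, with blood for hematology and serum chemistry taken on day 6 before necropsy. A veterinary pathologist examined formalin-fixed tissues.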

[8] = test system: Mus musculus; assay: Toxicity in BALB/c mouse assessed as gastric inflammation at 150 mg/kg/day, po; type: organism-based, Stomach; parameters: route oral; conditions: in vivo
[9] = Oral bioavailability in Swiss Webster mouse at 131 mg/kg by HPLC-MS/MS analysis; type: ADME, organism-based; conditions: in vivo
How it was run: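 Male Swiss Webster mice (n = 3 per time point), single dose by oral gavage (sterile water solution) or tail-vein bolus i.v. (water diluted 1:1 with 2× saline, over ~10–20 s); dose volume 5 ml/kg. Terminal blood sampled from 5 min to 72 h postdose; plasma quantified by HPLC-MS/MS (positive-ion SRM). Noncompartmental analysis gave Cmax, Tmax, AUC0-∞, CL, Vss; bioavailability from p.o. versus i.v. exposure.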

[10] = Half life in Swiss Webster mouse at 1 mg/kg, iv by HPLC-MS/MS analysis; type: ADME, organism-based; parameters: dose 1 mg/kg, route intravenous; conditions: in vivo
How it was run: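 Male Swiss Webster mice, n = 3 per time point. For i.v., the compound was dissolved in sterile water, diluted 1:1 with 2× saline, and given as a tail-vein bolus over ~10–20 s. For p.o., it was given by gavage in sterile water. Dose volume was 5 ml/kg. Parameters came from noncompartmental analysis.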

[11] = Half life in Swiss Webster mouse at 5 mg/kg, iv by HPLC-MS/MS analysis; type: ADME, organism-based; parameters: dose 5 mg/kg, route intravenous; conditions: in vivo; how it was run: as §1
[12] = Induction of mutagenicity in Salmonella serovar Typhimurium TA 100 assessed as number of revertant colonies at 10 ug by Ames assay; type: toxicity, Salmonella enterica subsp. enterica serovar Typhimurium; conditions: in vivo
How it was run: (§2)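 Ames plate incorporation with S. Typhimurium TA98 and TA100, with or without Aroclor 1254-induced rat liver S9 (10% vol/vol). Compound was dissolved in sterile water and serially diluted to 1–500 μg/plate. Positive controls were 2-nitrofluorene and sodium azide without S9, and 2-aminoanthracene with S9; sterile water and DMSO served as vehicles. Revertant colonies and background lawn were scored. A mutagen was defined as a mean revertant count at least 2-fold over solvent control. Single experiment.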

[13] = test system: Mus musculus; assay: Hepatotoxicity in BALB/c mouse assessed as AST level in serum at 100 mg/kg/day, po administered for five days (Rvb= 70 U/L); type: toxicity, organism-based; parameters: route oral; conditions: in vivo
[14] = Induction of mutagenicity in Salmonella serovar Typhimurium TA 100 assessed as number of revertant colonies at 500 ug by Ames assay; type: toxicity, Salmonella enterica subsp. enterica serovar Typhimurium; conditions: in vivo; how it was run: as §2
[15] = Induction of mutagenicity in Salmonella serovar Typhimurium TA 98 assessed as number of revertant colonies at 50 ug by Ames assay in presence of Aroclor 1254-induced rat liver S9 metabolic activation system; type: toxicity, subcellular, Salmonella enterica subsp. enterica serovar Typhimurium
How it was run: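 Plate incorporation test, S. Typhimurium TA98 (and TA100), with or without Aroclor 1254-induced rat liver S9 (10% vol/vol). Compound dissolved in sterile water, serially diluted to 1–1,000 or 1–500 μg/plate. Positive controls: 2-nitrofluorene and sodium azide without S9, 2-aminoanthracene with S9; water and DMSO vehicle controls. Revertant colonies and background lawn scored; mutagen if mean revertants ≥2-fold solvent control. Single experiment.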

[16] = test system: Leishmania donovani; assay: Antileishmanial activity against Leishmania donovani WR378 infected in golden Syrian hamster assessed as reduction in liver parasitemia at 50 mg/kg/day, po administered for five days; type: functional; conditions: 120 h
How it was run: (§3)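 11-day golden hamster VL model adapted from an 8-day method, using L. donovani WR378 metacyclic promastigotes. Dosing was oral, once daily for 5 days. Animals were euthanized on day 11 post-infection. Liver, spleen and femoral bone marrow (flushed with Schneider's medium) were harvested.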

[17] = test system: Mus musculus; assay: Hepatotoxicity in BALB/c mouse assessed as ALT level in serum at 30 mg/kg/day, iv administered for five days (Rvb= 34 U/L); type: toxicity, organism-based; parameters: route intravenous; conditions: in vivo
[18] = Drug level in Swiss Webster mouse spleen at 5 mg/kg, iv after 2 hrs by HPLC/UV analysis; conditions: read-out: Drug uptake
[19] = test system: Leishmania donovani; assay: Antileishmanial activity against Leishmania donovani WR378 infected in golden Syrian hamster assessed as reduction in spleen parasitemia at 50 mg/kg/day, po administered for five days; type: functional; conditions: 120 h; how it was run: as §3
[20] = Induction of mutagenicity in Salmonella serovar Typhimurium TA 98 assessed as number of revertant colonies at 100 ug by Ames assay in presence of Aroclor 1254-induced rat liver S9 metabolic activation system; type: toxicity, subcellular, Salmonella enterica subsp. enterica serovar Typhimurium; how it was run: as §2
[21] = Volume of distribution in Swiss Webster mouse at 5 mg/kg, iv by HPLC-MS/MS analysis; type: ADME, organism-based; parameters: dose 5 mg/kg, route intravenous; conditions: in vivo
How it was run: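 Male Swiss Webster mice (n = 3 per time point) got a single tail-vein bolus over ~10 to 20 s, 5 ml/kg. Compound was dissolved in sterile water at 2× and diluted 1:1 with 2× saline. Terminal blood was taken from 5 min to 72 h, and plasma was quantified by HPLC-MS/MS. Vss came from noncompartmental analysis.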

[22] = test system: Mus musculus; assay: Toxicity in BALB/c mouse assessed as hypoactivity at 50 mg/kg/day, ip administered for five days; type: organism-based; parameters: route intraperitoneal; conditions: in vivo
[23] = Induction of mutagenicity in Salmonella serovar Typhimurium TA 100 assessed as number of revertant colonies at 1 ug by Ames assay in presence of Aroclor 1254-induced rat liver S9 metabolic activation system; type: toxicity, subcellular, Salmonella enterica subsp. enterica serovar Typhimurium; how it was run: as §2
[24] = Drug level in Swiss Webster mouse kidney at 5 mg/kg, iv after 2 hrs by HPLC/UV analysis; conditions: read-out: Drug uptake
[25] = Half life in Swiss Webster mouse at 70 mg/kg, po by HPLC-MS/MS analysis; type: ADME, organism-based; parameters: dose 70 mg/kg, route oral; conditions: in vivo; how it was run: as §1

CCOc1cc(NC(=N)c2ccccn2)ccc1-c1ccc(-c2ccc(NC(=N)c3ccccn3)cc2OCC)o1
Cmax [1]: 4.24 µM
Activity [2]: Toxic
AUC [3]: 30 µM·h
half-life [4]: 1080 min
Activity [5]: Toxic
Activity [6]: 120 U/L
Activity [7]: Toxic
Activity [8]: Toxic
bioavailability [9]: 25%
half-life [10]: 1020 min

CC(C)Oc1cc(NC(=N)c2ccccn2)ccc1-c1ccc(-c2ccc(NC(=N)c3ccccn3)cc2OC(C)C)o1
half-life [11]: 1440 min
Activity [12]: 148
Activity [13]: 68 U/L
Activity [14]: Toxic
Activity [15]: 39
inhibition in vivo at 50 mg/kg/day [16]: 76%
Activity [17]: 35 U/L
concentration at 2 h [18]: 13.5 µM
inhibition in vivo at 50 mg/kg/day [19]: 74%
Activity [20]: 38
Vd [21]: 15 L/kg
Activity [22]: Toxic
Activity [23]: 159
concentration at 2 h [24]: 12.7 µM
half-life [25]: 2880 min
